Bioassay records deposited in PubChem BioAssay by several laboratories.
Hits are enriched below; roughly 4.1% of the tested compounds scored in any of these assays.
KCNK3 inh: human KCNK3 channel inhibitors, primary screen, CHO cells, FluxOR thallium flux, B-score; AID 602410, 2012; Potassium channel subfamily K member 3 (Homo sapiens), O14649; FluxOR fluorescence; active compounds read low; 340,000 compounds, 0.84% hits; B-score at 10 µM;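 active = B-score under library mean minus 4 SD, starting fluorescence ratio at most library mean plus 5 SD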;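 also: more negative B-score means stronger inhibition of thallium flux through KCNK3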
Target sequence (O14649 whole entry, looked up): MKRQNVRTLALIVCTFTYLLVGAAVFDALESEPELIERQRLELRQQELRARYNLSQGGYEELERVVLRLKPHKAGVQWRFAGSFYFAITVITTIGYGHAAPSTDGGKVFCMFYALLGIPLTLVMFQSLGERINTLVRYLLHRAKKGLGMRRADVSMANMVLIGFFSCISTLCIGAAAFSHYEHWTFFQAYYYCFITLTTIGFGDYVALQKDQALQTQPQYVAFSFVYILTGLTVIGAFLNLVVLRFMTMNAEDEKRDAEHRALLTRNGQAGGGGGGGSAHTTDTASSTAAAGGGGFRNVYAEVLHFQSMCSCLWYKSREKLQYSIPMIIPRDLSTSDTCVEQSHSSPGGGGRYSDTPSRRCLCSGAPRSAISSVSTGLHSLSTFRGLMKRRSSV
hERG rescue: hERG rescue from dofetilide block, primary screen, cell-based, CHO-hERG, FluxOR thallium flux, dofetilide IC70; Voltage-gated inwardly rectifying potassium channel KCNH2 (Homo sapiens), Q12809; dofetilide IC70 present; activation (rescue from dofetilide block), less the hit threshold, % at 10 µM; 310,000 compounds, 0.51% hits;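 active = activation above the mean of controls blocked by dofetilide plus 5 SD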;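 also: thallium influx through hERG after potassium depolarization seen as dye fluorescence rise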
KCNK9 inh: KCNK9 potassium channel inhibitors, primary screen, HEK293 cells, thallium flux; Potassium channel subfamily K member 9 (Homo sapiens), Q9NPC2; 310,000 compounds, 1.2% hits; FluxOR thallium flux fluorescence; active compounds read low; AID 488922, 2010; B-score at 10 µM;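 active = ratio B-score over 3 SD below the library mean, with starting fluorescence within 5 SD of its mean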;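 also: negative B-score means less thallium flux so channel inhibition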
Target sequence (Q9NPC2 whole entry, looked up): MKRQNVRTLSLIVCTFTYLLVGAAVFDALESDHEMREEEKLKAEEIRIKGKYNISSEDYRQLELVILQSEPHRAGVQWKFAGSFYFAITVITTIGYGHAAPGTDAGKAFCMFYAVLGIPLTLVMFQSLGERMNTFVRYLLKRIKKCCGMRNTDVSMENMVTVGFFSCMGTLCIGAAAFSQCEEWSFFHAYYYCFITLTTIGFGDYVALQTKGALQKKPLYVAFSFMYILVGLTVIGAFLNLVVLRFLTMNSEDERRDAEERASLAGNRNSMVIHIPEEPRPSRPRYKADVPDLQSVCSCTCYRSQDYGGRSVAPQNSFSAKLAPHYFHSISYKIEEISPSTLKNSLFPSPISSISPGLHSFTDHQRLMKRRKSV
Cl transport mod: KCC2 cotransporter modulators, thallium flux, primary screen, cell-based, HEK293 KCC2, FluoZin-2 fluorescence, MLSMR | Solute carrier family 12 member 5 (Homo sapiens), Q9H2X9 | KCC2 cells, thallium flux FluoZin-2 fluorescence | B-score of Tl+ flux slope (higher = more flux/activation; lower = inhibition) at 10 µM | 190,000 compounds, 2.2% hits | AID 1456, 2008;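 active = thallium flux slope and its plate-corrected score both differing from the plate sample mean at a set confidence after two filtering rounds, in either direction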;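 also: slope of fluorescence scaled to starting intensity during 10 to 20 s after thallium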
KCNQ1 act: potentiators or activators of KCNQ1 channel, primary screen, cell-based, thallium flux, high-throughput | B-score at 10 µM | AID 2648, 2010 | CHO-K1 KCNQ1, thallium flux FluxOR fluorescence; active compounds read high | Potassium voltage-gated channel subfamily KQT member 1 (Homo sapiens), P51787 | 310,000 compounds, 0.35% hits;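 active = fluorescence ratio B-score, a plate-corrected score, at least three library SD, with initial intensity B-score within 5 SD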
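assay system = CHO-K1 cells stably expressing KCNQ1 | medium = assay buffer, equal DMSO in all wells | timing = 37 °C overnight plating, 90-min dark dye load, 20-min compound pretreatment | measured by = kinetic FluxOR thallium fluorescence, 10-s 1-Hz baseline, 110-s post-stimulus read | measure = fluorescence change relative to baseline, converted to B score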
KCNQ1 inh: inhibitors of human KCNQ1 channel, primary screen, cell-based, thallium flux, high-throughput | Potassium voltage-gated channel subfamily KQT member 1 (Homo sapiens), P51787 | CHO-K1 KCNQ1, FluxOR thallium flux fluorescence; active compounds read high | B-score at 10 µM | 310,000 compounds, 1.3% hits | AID 2642, 2010;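 active = compounds whose thallium flux B-score, printed positive for inhibition, exceeds three library SD while starting fluorescence stays within three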;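 also: channel opened by potassium depolarization with thallium stimulus after 20 min compound exposure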
KCC2 sec1: KCC2 modulators in sodium-free buffer, confirmation, cell-based, HEK293 KCC2, thallium flux, secondary assay; 3,700 compounds, 15% hits; shares compounds with Cl transport mod; FluoZin2 fluorescence; active compounds read high; normalised thallium flux (F/F0 slope) at 10 µM;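 active = thallium flux slope above the same plate's solvent-only control mean plus 3 SD; inconclusive = the two replicate wells disagree; inactive = no significant difference from solvent-only control wells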
KCC2 bumet counter: thallium flux persisting under bumetanide in KCC2 cells, confirmation, counter-screen for KCC2 modulator project, cell-based, HEK293 KCC2, FluoZin2, secondary assay 3 | shares compounds with Cl transport mod | HEK293-KCC2 + bumetanide/ouabain; active compounds read high | normalized thallium flux at 10 µM | 3,700 compounds, 49% hits | AID 1714, 2009;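 active = thallium entry rate above the same plate's blocked-transporter control wells by more than 3 SD; inconclusive = the two repeat wells disagree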;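 also: raw slope of fluorescence over initial fluorescence between 10 and 20 s after thallium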
KCC2 secondary2: KCC2 modulators without ouabain present, confirmation, cell-based, HEK293 KCC2, thallium flux, FluoZin2, secondary assay 2. shares compounds with Cl transport mod. thallium flux FluoZin2 fluorescence; actives lie on both sides; F/F0 rise rate, 10–20 s post-thallium. normalized thallium flux at 10 µM. 3,700 compounds, 23% hits. AID 1715, 2009;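 active = thallium flux slope more than 3 SD above or below the plate's solvent-only control mean, mostly below; inconclusive = the two repeat wells disagreed; inactive = no significant shift from solvent-only controls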;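 also: raw slope with 0.1% DMSO as baseline and bumetanide as block control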
HEK293 Tl flux: thallium flux modulation in parental HEK cells, confirmation, counter-screen for KCC2 modulator project, cell-based, counterscreen 1; shares compounds with Cl transport mod; HEK293 parental cells, thallium flux FluoZin2, ouabain; baseline-ratio fluorescence slope, 10–20 s after thallium; thallium flux rate (normalised fluorescence) at 10 µM; 3,700 compounds, 46% hits;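 active = thallium flux rate significantly above the same plate's solvent-only control wells, beyond their mean plus 3 SD; inconclusive = the two replicate wells gave conflicting results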
KCC2 ouabain: KCC2 inhibitors and activators, ouabain retest, confirmation, HEK-KCC2 cells; shares compounds with Cl transport mod; HEK293-KCC2, thallium flux FluoZin2 fluorescence; bidirectional: low = inhibitor, high = activator; raw Tl+ flux slope (below DMSO = inhibition, above = activation) at 10 µM; 3,700 compounds, 48% hits; AID 1717, 2009;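 active = thallium flux slope beyond 3 SD from same-plate DMSO control mean in most replicates, usually higher, sometimes lower; inconclusive = repeat tests gave conflicting results; inactive = no significant difference from controls in most replicates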;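 also: slope of initial-normalized fluorescence between seconds 10 and 20 after thallium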
HEK293 Tl flux2: native HEK Tl+ uptake effects, second counter-screen – HEK cells, counterscreen 2, counter-screen for KCC2 modulator project, confirmation; shares compounds with Cl transport mod; thallium flux slope at 10 µM; 3,700 compounds, 33% hits; AID 1718, 2009; HEK293 parental, thallium flux FluoZin-2 fluorescence slope;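 active = thallium flux slope above the same plate's solvent-control mean plus 3 SD in both duplicate wells; inconclusive = duplicate wells that disagreed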;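 also: run without ouabain in cells lacking the KCC2 cotransporter; slope of fluorescence scaled to its starting value between 10 and 20 s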
KCNK9 block conf: KCNK9 potassium channel inhibitors, confirmation, HEK293 cells, thallium flux, duplicate | FluxOR thallium flux fluorescence | shares compounds with KCNK9 inh | inhibition, % at 10 µM | 4,900 compounds, 43% hits | AID 492992, 2010;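 active = thallium signal inhibited by more than 5 SD of the compound-free buffer control wells, on both duplicate plates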;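 also: 0% = assay buffer control wells without compound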
Kir21 sel: mouse Kir2.1 channel inhibition, confirmation, selectivity assay for KCNK9 modulator project, cell-based, HEK293, thallium flux. 4,900 compounds, 4% hits. Kir2.1 cells, FluxOR thallium flux fluorescence. AID 492993, 2010. inhibition, % at 10 µM. shares compounds with KCNK9 inh;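 active = thallium signal drop more than 5 SD beyond the mean of the no-compound control wells, seen in both duplicate plates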;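 also: signal is fluorescence rise after thallium addition divided by baseline fluorescence; plate controls were assay buffer only for no effect and full block by chlorpromazine control for full effect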
KCNK9 uninduced: thallium flux in non-induced HEK293 cells, confirmation, counter-screen for KCNK9 inhibitor project, cell-based, second counter screen, non-induced KCNK9-HEK293; shares compounds with KCNK9 inh; FluxOR thallium flux; inhibition, % at 10 µM; 4,900 compounds, 40% hits; AID 492997, 2010;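 active = thallium signal drop beyond 5 SD of the untreated control mean, on both duplicate plates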;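 also: plate controls were buffer only IC0 wells for no effect and SID17386958 at its maximal inhibitory level for full effect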
KCNK3 inh conf: retest of human KCNK3 channel inhibitors, confirmation, CHO cells, FluxOR thallium flux, triplicate; shares compounds with KCNK3 inh; FluxOR fluorescence; 0% buffer, 100% carvedilol maximal block; ratio percent of control, % at 10 µM; 2,400 compounds, 99% hits; AID 651638, 2012;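 active = ratio percent of control, averaged over triplicates, above buffer control mean plus 5 SD, cut at about 64% in these data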;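 also: ratio is the fluorescence rise from min to max over baseline after thallium stimulus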
KCNK3 uninduced: thallium flux inhibition in non-induced cells, primary screen, counter-screen for KCNK3 inhibitor project, cell-based, non-induced KCNK3 line, FluxOR thallium, triplicate | shares compounds with KCNK3 inh | non-induced KCNK3 parental cells; active compounds read low | thallium flux ratio (lower = more inhibition) at 10 µM | 2,400 compounds, 40% hits | AID 651747, 2012;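 active = thallium flux ratio, averaged over three wells, more than 5 SD below the buffer control mean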;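 also: host cells are CHO cells without KCNK3 induction; ratio is peak minus trough fluorescence over baseline then normalized to buffer controls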
* = called active by the depositor; i = inactive; ? = inconclusive; · = not tested or not shown.

SMILES | KCNK3 inh | hERG rescue | KCNK9 inh | Cl transport mod | KCNQ1 act | KCNQ1 inh | KCC2 sec1 | KCC2 bumet counter | KCC2 secondary2 | HEK293 Tl flux | KCC2 ouabain | HEK293 Tl flux2 | KCNK3 inh conf | KCNK3 uninduced | others
O=C(NCc1ccc(/C=N\NC(=O)C(=O)Nc2ccccc2Br)o1)C(=O)Nc1ccccc1 | i | -7 | i | · | i | i | · | · | · | · | · | · | · | ·
Cc1ccc(/C=C2\SC(=S)N(c3c(C)n(C)n(-c4ccccc4)c3=O)C2=O)cc1 | i | -7 | i | -3.9* | i | i | 0.011 | ? | 0.025* | 0.0043 | 0.014* | 0.012 | · | · | KCNK9 block conf=i;Kir21 sel=i;KCNK9 uninduced=i
COC(C[C@@H]1O[C@@H]1[C@H](O)[C@H](C)OCc1ccccc1)OC | i | -7 | i | · | i | i | 0.015 | 0.004 | 0.03 | 0.0073 | 0.016 | 0.011 | · | ·
Cc1sc2nc(SCc3nnc(-c4cccs4)o3)n(C3CCCC3)c(=O)c2c1C | -12* | -9 | i | 10* | i | 8* | 0.017* | 0.046* | 0.034 | 0.019* | 0.031 | 0.014* | 79* | i
N#Cc1nc(COc2ccccc2F)oc1NCCc1ccccc1 | -10* | -8 | i | · | i | i | 0.0053 | ? | 0.025* | 0.0064* | 0.014* | 0.01 | 102* | i
Cc1c(N2C(=O)/C(=C/c3ccccc3)SC2=S)c(=O)n(-c2ccccc2)n1C | i | -8 | i | -7.6* | i | i | 0.0069 | ? | 0.027* | 0.008 | 0.014* | ? | · | · | KCNK9 block conf=i;Kir21 sel=i;KCNK9 uninduced=i
Clc1cccc(-c2nnc(SC/C=C/c3ccccc3)n2Cc2ccco2)c1 | -12* | -13 | -15* | -3.3* | i | i | 0.0052 | ? | 0.03 | 0.0059* | 0.015* | ? | 110* | 0.15* | KCNK9 block conf=44%*;Kir21 sel=74%*;KCNK9 uninduced=38%*
Cc1cc(Cl)ccc1C(=O)C1CCCN(C(=O)c2cnn(C(C)C)c2)C1 (stereo not given) | i | -5 | i | · | i | i | · | · | · | · | · | · | · | · | KCNK9 block conf=i;Kir21 sel=i;KCNK9 uninduced=i
COc1cc(NC(=O)c2ccc(S(=O)(=O)N(C)c3ccccc3OC)cc2)cc(OC)c1 | i | · | · | · | · | · | · | · | · | · | · | · | · | ·
CCOC(=O)N1CCN(C(=S)Nc2ccc(C)cc2)CC1 | i | -6 | i | 0.23 | i | i | · | · | · | · | · | · | · | ·
Cc1ccc(COc2ccccc2-c2cc(C(=O)N/N=C/c3cccnc3)[nH]n2)cc1 | -12* | -15 | -19* | -5.5* | i | i | 0.0064 | 0.0055 | ? | ? | 0.012* | 0.011 | 118* | i | KCNK9 block conf=64%*;Kir21 sel=i;KCNK9 uninduced=26%*
CCOC(=O)Cn1cnc2scc(-c3ccc(C)cc3)c2c1=O | i | -12 | i | · | i | i | · | · | · | · | · | · | · | · | KCNK9 block conf=i;Kir21 sel=i;KCNK9 uninduced=i
O=C(Nc1ccccc1N1CCOCC1)c1cccc2c(Br)cccc12 | i | -2 | i | · | i | i | · | · | · | · | · | · | · | · | KCNK9 block conf=i;Kir21 sel=i;KCNK9 uninduced=i
CC(C)C(CCNC(=O)CC(Cc1ccccc1)c1ccco1)c1ccco1 (stereo not given) | -9.4* | -15 | i | -4.5* | i | i | ? | 0.005 | ? | ? | 0.016* | 0.0095 | 120* | 0.15*
COc1ccc(CNc2oc(COc3ccccc3)nc2C#N)cc1 | -8.9* | -12 | i | · | i | i | 0.0075 | ? | 0.031 | 0.007 | ? | 0.0096 | 117* | 0.16*
CCOC(=O)COn1c(=O)c(-c2ccc(F)cc2)[n+]([O-])c2ccccc21 | i | -7 | i | · | i | i | · | · | · | · | · | · | · | ·
CN(Cc1ccccc1)c1oc(COc2ccccc2F)nc1C#N | -13* | -11 | i | · | i | i | 0.0083 | 0.0049 | 0.032 | 0.0067 | ? | 0.011 | 115* | 0.14*
Cc1nn(Cc2ccc(C(=O)NC(C)(C)C)o2)c(C)c1Br | i | -17 | i | 0.66 | i | i | · | · | · | · | · | · | · | ·
